Source: ChEMBL document CHEMBL4622957, “Green asymmetric synthesis of epoxypeptidomimetics and evaluation as human cathepsin K inhibitors” (Bioorg Med Chem, 2020)
Active and inactive are the calls of the source. The calls are words filed in the database; no cut-off is given here.

How the values were obtained:
[1] = target: T1, Cathepsin K (Homo sapiens, UniProt P43235); test: Inhibition of recombinant human cathepsin K using Z-Phe-Arg-MCA as fluorogenic substrate preincubated for 5 mins followed by substrate addition and measured after 5 mins by fluorimetric analysis
T1 sequence (P43235 whole entry): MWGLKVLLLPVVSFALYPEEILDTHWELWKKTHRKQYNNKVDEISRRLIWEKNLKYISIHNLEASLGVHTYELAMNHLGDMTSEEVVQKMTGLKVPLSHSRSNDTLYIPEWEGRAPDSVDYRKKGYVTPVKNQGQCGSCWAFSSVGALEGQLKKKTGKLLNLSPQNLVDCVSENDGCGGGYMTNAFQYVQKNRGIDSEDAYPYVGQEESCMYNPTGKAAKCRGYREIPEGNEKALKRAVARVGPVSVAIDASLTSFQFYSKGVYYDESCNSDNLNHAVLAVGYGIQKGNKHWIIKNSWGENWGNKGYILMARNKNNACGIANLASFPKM
In short: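 Recombinant human CatK, expressed in Pichia pastoris and active-site titrated with E-64, was used at 2 nM in 0.1 M sodium acetate pH 5.5 with 2.5 mM DTT and 2.5 mM EDTA at room temperature. Enzyme and inhibitor were preincubated 5 min, then 10 μM Z-Phe-Arg-MCA was added. Fluorescence (ex 380/em 460 nm) was read for 5 min. Triplicates; % inhibition from initial rates; IC50 from ≥7 inhibitor concentrations.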

[2] = target: T2, Cathepsin K (Homo sapiens) (UniProt P43235); test: Mixed type inhibition of recombinant human cathepsin K by Michaelis-Menten plot analysis
T2 sequence (whole entry): T1 sequence (P43235 whole entry)

[3] = target: T1, Cathepsin K; test: Binding affinity to recombinant human cathepsin K
[4] = target: T3, Procathepsin L (Homo sapiens, UniProt P07711); test: Inhibition of cathepsin L (unknown origin) at 25 uM using fluorogenic Z-FR-MCA as substrate preincubated for 5 mins followed by substrate addition by spectrofluorimetric assay relative to control
Target sequence in this assay (P07711 114-333 limits assumed): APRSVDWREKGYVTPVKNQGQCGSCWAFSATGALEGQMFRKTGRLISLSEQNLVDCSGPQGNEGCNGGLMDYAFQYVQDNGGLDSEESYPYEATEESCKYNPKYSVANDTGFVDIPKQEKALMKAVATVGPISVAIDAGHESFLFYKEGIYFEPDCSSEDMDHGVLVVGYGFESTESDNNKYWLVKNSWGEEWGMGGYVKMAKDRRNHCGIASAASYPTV

[5] = target: T3, Procathepsin L; test: Inhibition of cathepsin L (unknown origin) using fluorogenic Z-FR-MCA as substrate preincubated for 5 mins followed by substrate addition by spectrofluorimetric assay
Target sequence in this assay (P07711 whole entry): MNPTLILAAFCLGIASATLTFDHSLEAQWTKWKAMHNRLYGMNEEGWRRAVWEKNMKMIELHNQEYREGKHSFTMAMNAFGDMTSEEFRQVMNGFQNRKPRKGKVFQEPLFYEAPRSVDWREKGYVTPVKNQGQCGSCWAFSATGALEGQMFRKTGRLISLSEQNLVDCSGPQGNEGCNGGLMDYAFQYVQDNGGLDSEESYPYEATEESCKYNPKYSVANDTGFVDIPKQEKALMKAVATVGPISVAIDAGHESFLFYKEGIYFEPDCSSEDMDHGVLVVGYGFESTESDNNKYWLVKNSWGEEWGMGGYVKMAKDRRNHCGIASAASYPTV

IC50 [1] | inhibition [2] | Ki [3] | inhibition [4] | IC50 [5] | SMILES
3.35 µM | Active | 5.45 µM | – | – | CCCCCCC[C@H]1O[C@@H]1C(OC(=O)c1ccc(I)cc1)C(=O)NCCCC (stereo partly drawn)
7.6 µM | – | – | 0% | – | CCCCCCC[C@H]1O[C@@H]1C(OC(=O)C1CCCCC1)C(=O)NC(C)(C)C (stereo partly drawn)
– | – | – | – | > 50 µM | CCCCNC(=O)C([C@H]1O[C@@H]1c1ccccc1Br)N(Cc1ccccc1)C(=O)c1ccccc1 (stereo partly drawn)
– | – | – | – | 5.36 µM | CCCCCCC[C@H]1O[C@@H]1C(OC(=O)c1ccc(I)cc1)C(=O)NC1CCCCC1 (stereo partly drawn)
– | – | – | – | > 50 µM | CCCCNC(=O)C([C@H]1O[C@@H]1c1ccccc1[N+](=O)[O-])N(Cc1ccccc1)C(=O)c1ccccc1 (stereo partly drawn)
18.5 µM | – | – | 0% | – | CCCCNC(=O)C([C@H]1O[C@@H]1c1ccccc1)N(Cc1ccccc1)C(=O)c1ccccc1 (stereo partly drawn)
– | – | – | 0% | – | CCCCNC(=O)C([C@H]1O[C@@H]1CC)N(Cc1ccccc1)C(=O)c1ccccc1 (stereo partly drawn)
2.21 µM | – | – | – | – | CCCCCCC[C@H]1O[C@@H]1C(OC(=O)c1ccc(I)cc1)C(=O)NC(C)(C)C (stereo partly drawn)
3.81 µM | – | – | 0% | – | CCCCCCC[C@H]1O[C@@H]1C(OC(=O)CCCCCBr)C(=O)NC(C)(C)C (stereo partly drawn)
6.44 µM | Active | 9.57 µM | 30% | – | CCCCNC(=O)C([C@H]1O[C@@H]1c1ccccc1)N(C(=O)c1ccc(I)cc1)C(C)(C)C (stereo partly drawn)
